The text below walks through data of ChEMBL document CHEMBL1157836, “Dibenzocyclooctadiene lignans from Schisandra wilsoniana and their anti-HIV-1 activities” (J Nat Prod, 2010).

≈ marks a conversion by molar mass, not a printed value.

A short description of series [1]: Cytotoxicity against human C8166 cells by MTT assay. The series is classed as cell-based. The procedure, abridged: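 C8166 cells were tested by MTT assay alongside the anti-HIV-1 determination, giving CC50. AZT served as the positive control.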
In general terms: Tetrazolium assays rely on reduction of a dye to a coloured formazan, in cell work by metabolically active cells.

Series [2] concerns Human immunodeficiency virus 1. The series is described as follows: Antiviral activity against HIV1 infected in human C8166 cells assessed as inhibition of virus-induced cytopathic effect. It is filed as functional, organism-based. The conditions noted are these: Human immunodeficiency virus 1, C8166. Put shortly:
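HIV-1 cytopathic-effect inhibition assay in C8166 cells, giving EC50. AZT served as the positive control. Cytotoxicity was determined in parallel.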
A general note: Protection from cytopathic effect is a common read-out in antiviral testing.

Series [3] can be described thus: Therapeutic index, ratio of CC50 for C8166 cells to EC50 for HIV1. The series is classed as cell-based. The conditions noted are these: human, read-out: TI. Put shortly:
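TI was calculated as CC50 over EC50. CC50 came from the MTT assay on C8166 cells; EC50 came from HIV-1 cytopathic-effect inhibition in C8166 cells, run in parallel.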

Usually CC50 stands for the concentration giving 50% cytotoxicity. Higher therefore signals better tolerance by the cells. By EC50 is commonly meant the concentration that produces a half-maximal response.

Compound `COc1c(O)cc2c(c1OC)-c1c(cc(O)c(OC)c1OC)[C@H](OC(=O)c1ccccc1)[C@@H](C)[C@@H](C)C2` had a CC50 in series [1] of 14.2 µg/mL (≈ 27.9 µM). Besides, in series [2], the EC50 turned out to be 2.1 µg/mL (≈ 4.13 µM). Besides, the selectivity ratio in series [3] amounted to 6.7.
For `COc1c(O)cc2c(c1O)-c1c(cc(O)c(OC)c1OC)C[C@@H](C)[C@@H](C)C2` [MARLIGNAN A] the same measures were 15.8 µg/mL (≈ 42.2 µM), 2.6 µg/mL (≈ 6.94 µM) and 6.
On the same counts, the results for `COc1cc2c(c(O)c1OC)-c1c(cc(O)c(OC)c1O)C[C@@H](C)[C@@H](C)C2` [MARLIGNAN B] are 43.4 µg/mL (≈ 116 µM), 5.1 µg/mL (≈ 13.6 µM) and 8.4.
`COc1cc2c(c(O)c1O)-c1c(cc(OC)c(OC)c1O)C[C@@H](C)[C@@H](C)C2` [MARLIGNAN C] showed a CC50 in series [1] of 65.6 µg/mL (≈ 175 µM). Further, the EC50 in series [2] came out at 5 µg/mL (≈ 13.4 µM). For the same compound, the selectivity ratio in series [3] was found to be 13.2.
On the same counts, the results for `COc1c(O)cc2c(c1OC)-c1c(cc(O)c(OC)c1OC)[C@H](O)[C@@H](C)[C@@H](C)C2` [MARLIGNAN D] are 14.2 µg/mL (≈ 35.1 µM), 2.5 µg/mL (≈ 6.18 µM) and 5.7.
For `COc1c(O)cc2c(c1OC)-c1c(cc(O)c(OC)c1OC)[C@H](OC(C)=O)[C@@H](C)[C@@H](C)C2` [MARLIGNAN E] the same measures were 13.7 µg/mL (≈ 30.7 µM), 1.6 µg/mL (≈ 3.58 µM) and 8.7.
`COc1c(O)cc2c(c1OC)-c1c(cc(O)c(OC)c1OC)[C@H](OC)[C@@H](C)[C@@H](C)C2` [MARLIGNAN F] showed a CC50 in series [1] of 21.4 µg/mL (≈ 51.1 µM). For the same compound, in series [2], the EC50 is 1.4 µg/mL (≈ 3.35 µM). Also, in series [3], the selectivity ratio is 15.6.
For `COc1c(O)cc2c(c1OC)-c1c(cc(O)c(OC)c1OC)C(=O)[C@@H](C)[C@@H](C)C2` [MARLIGNAN H] the same measures were 46.5 µg/mL (≈ 116 µM), 2.6 µg/mL (≈ 6.46 µM) and 17.6.
On the same counts, the results for `COc1cc2c(c(OC)c1OC)-c1c(cc(OC)c(OC)c1OC)[C@H](OC(C)=O)[C@@H](C)[C@@H](C)C2` [MARLIGNAN I] are 13.5 µg/mL (≈ 28.4 µM), 2.9 µg/mL (≈ 6.11 µM) and 4.6.
For `CCO[C@H]1c2cc(OC)c(OC)c(OC)c2-c2c(cc(OC)c(OC)c2OC)C[C@H](C)[C@@H]1C` [MARLIGNAN J] the same measures were 17.2 µg/mL (≈ 37.3 µM), 1.9 µg/mL (≈ 4.13 µM) and 9.3.
As for `COc1cc2c(c(OC)c1OC)-c1c(cc(O)c(OC)c1O)C[C@H](C)[C@@](C)(O)C2` [MARLIGNAN K], the CC50 in series [1] came out at 14.8 µg/mL (≈ 36.6 µM). Moreover, the EC50 in series [2] worked out at 1.9 µg/mL (≈ 4.7 µM). Moreover, the selectivity ratio in series [3] was 7.7.
On the same counts, the results for `COc1c(O)cc2c(c1OC)-c1c(cc(O)c(OC)c1OC)C[C@](C)(O)[C@@H](C)C2` [MARLIGNAN L] are 22.6 µg/mL (≈ 55.9 µM), 1.4 µg/mL (≈ 3.46 µM) and 16.4.
